Results published in ChEMBL document CHEMBL1148693, “Expeditious and convenient synthesis of pregnanes and its glycosides as potential anti-dyslipidemic and anti-oxidant agents” (2007).

Tests used:
Type in all cases: functional
[1] = system: Rattus norvegicus; experiment: Decrease in total cholesterol level in WR-1339-induced hyperlipidemic rat plasma at 400 mg/kg, po; design: scale not given: the % may be the effect or the level left
Procedure, shortened: (§1)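 Male adult Charles Foster rats (200–225 g), six per group. Triton WR-1339 400 mg/kg b.w. ip; treatment suspended in water with 0.2% w/v gum acacia, given po at the same time; diet withdrawn. Vehicle controls were included. After 18 h, under thiopentone anaesthesia, retro-orbital blood was collected into EDTA. Plasma was diluted 1:3 in saline and assayed enzymatically on an autoanalyzer. Percent change vs triton-only group, Student's t-test.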

[2] = system: Rattus norvegicus; experiment: Decrease in phospholipid level in WR-1339-induced hyperlipidemic rat plasma at 400 mg/kg, po; design: scale not given: the % may be the effect or the level left; procedure, shortened: as §1
[3] = Hydroxy radical scavenging activity assessed by measuring malondialdehyde produced at 400 ug/kg by thiobarbituric acid method; settings: in the assay text read “400 ug/ml” for “400 ug/kg”
Procedure, shortened: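 Non-enzymic hydroxyl-radical generation: deoxyribose 2.8 mM, FeSO4 2 mM, sodium ascorbate 2.0 mM and H2O2 2.8 mM in 50 mM KH2PO4, pH 7.4. Run with or without test compound at […], 37 °C for 90 min. Compared with compound-free reaction by Student's t-test.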

[4] = Superoxide radical scavenging activity assessed by measuring formazone produced at 400 ug/kg; settings: in the assay text read “400 ug/ml” for “400 ug/kg”
Procedure, shortened: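 Superoxide generated enzymatically with xanthine ([…]), xanthine oxidase (0.04 U) and nitroblue tetrazolium, in 100 mM phosphate buffer, pH 8.2. Samples were sonicated in buffer and added at […], 37 °C for 30 min. Stopped with 0.5 mL glacial acetic acid; formazan read at 560 nm. Percent inhibition from ε 7.2×10³ M⁻¹cm⁻¹.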

[5] = system: Rattus norvegicus; experiment: Decrease in triglyceride level in WR-1339-induced hyperlipidemic rat plasma at 400 mg/kg, po; design: scale not given: the % may be the effect or the level left; procedure, shortened: as §1
[6] = system: Rattus norvegicus; experiment: Decrease in triglyceride level in WR-1339-induced hyperlipidemic rat plasma at 100 mg/kg, po; design: scale not given: the % may be the effect or the level left; procedure, shortened: as §1
[7] = system: Rattus norvegicus; experiment: Decrease in total cholesterol level in WR-1339-induced hyperlipidemic rat plasma at 100 mg/kg, po; design: scale not given: the % may be the effect or the level left; procedure, shortened: as §1
[8] = system: Rattus norvegicus; experiment: Decrease in phospholipid level in WR-1339-induced hyperlipidemic rat plasma at 100 mg/kg, po; design: scale not given: the % may be the effect or the level left; procedure, shortened: as §1

Molecule `CC(=O)C1=CC[C@H]2[C@@H]3CC=C4C[C@@H](OC(=O)c5ccccc5Cl)CC[C@]4(C)[C@H]3CC[C@]12C` has an Activity [1] of -21%, an Activity [2] of -17% and an Activity [3] of 35.01 nmol/h. For the same molecule, the Activity [4] was 14.33 nmol/min and the Activity [5] was -14%.
`CC(=O)OC[C@H]1O[C@H](OCCO[C@@H]2C[C@H]3[C@@H]4CC=C5C[C@@H](O)CC[C@]5(C)[C@H]4CC[C@]3(C)[C@H]2C(C)=O)[C@@H](OC(C)=O)[C@@H](OC(C)=O)[C@@H]1OC(C)=O` gave an Activity [3] of 35.05 nmol/h and an Activity [4] of 13.22 nmol/min.
In the case of `CC(=O)OCCO[C@@H]1C[C@H]2[C@@H]3CC=C4C[C@@H](OC(C)=O)CC[C@]4(C)[C@H]3CC[C@]2(C)[C@H]1C(C)=O`, the Activity [1] is reported as -13%, the Activity [2] is reported as -13% and the Activity [3] is reported as 41.5 nmol/h. The Activity [4] was 21.5 nmol/min and the Activity [5] was -16%.
With `C[C@H](O)[C@H]1[C@H](OCCO)C[C@H]2[C@@H]3CC=C4C[C@@H](O)CC[C@]4(C)[C@H]3CC[C@]12C` the Activity [1] was -23%, the Activity [2] was -25% and the Activity [3] was 31.09 nmol/h. It also gave an Activity [4] of 9.33 nmol/min and an Activity [5] of -26%.
Molecule `CC(=O)OCCO[C@@H]1C[C@H]2[C@@H]3CC=C4C[C@@H](OC(C)=O)CC[C@]4(C)[C@H]3CC[C@]2(C)[C@H]1[C@H](C)OC(C)=O` has an Activity [1] of -18%, an Activity [2] of -14% and an Activity [3] of 33.9 nmol/h. It also gave an Activity [4] of 12.63 nmol/min and an Activity [5] of -13%.
With `C/C(=N\OCCCCCBr)C1=CC[C@H]2[C@@H]3CC=C4C[C@@H](O)CC[C@]4(C)[C@H]3CC[C@]12C` the Activity [1] was -4%, the Activity [2] was -5% and the Activity [3] was 38.52 nmol/h. For the same molecule, the Activity [4] was 15.33 nmol/min and the Activity [5] was -5%.
With `CC(=O)C1=CC[C@H]2[C@@H]3CC=C4C[C@@H](OC(=O)c5ccc(Cl)cc5)CC[C@]4(C)[C@H]3CC[C@]12C` the Activity [1] was -27%, the Activity [2] was -27% and the Activity [3] was 27.16 nmol/h. The Activity [4] was 11.1 nmol/min and the Activity [5] was -25%.
Molecule `CC(=O)O[C@@H]1[C@@H](OC(C)=O)[C@H](C)O[C@@H](OCCO[C@@H]2C[C@H]3[C@@H]4CC=C5C[C@@H](O)CC[C@]5(C)[C@H]4CC[C@]3(C)[C@H]2C(C)=O)[C@@H]1OC(C)=O` has an Activity [3] of 39.02 nmol/h and an Activity [4] of 12.8 nmol/min.
With `CC(=O)[C@H]1[C@H](OCCO)C[C@H]2[C@@H]3CC=C4C[C@@H](O)CC[C@]4(C)[C@H]3CC[C@@]21C` the Activity [1] was -13%, the Activity [2] was -8% and the Activity [3] was 36.12 nmol/h. For the same molecule, the Activity [4] was 7.83 nmol/min and the Activity [5] was -11%.
For `Cc1ccc(C)c(OCCCC(C)(C)C(=O)O)c1` [GEMFIBROZIL], the Activity [6] was -32%, the Activity [7] was -37% and the Activity [8] was -36%.
